Compound activity: PubChem BioAssay, Broad Institute
Shown are actives, neighbours in structure and some others; about 2% of the full set was active somewhere.
dFosB act-1 – enhances mouse delta FosB homodimer DNA binding; P13346; 340,000 compounds, 0.99% hits; purified delta FosB, TAMRA-CDK5 oligo fluorescence polarization; percent of positive-control signal above neutral wells; activation, % at 25 µM;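 active means mean activation above about 17%, with every replicate also reaching it, limit read from the data, passing the limit was not always enough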
SR-BI HDL uptake – blocks mouse SR-BI lipid uptake from DiI-HDL; ldlA[mSR-BI] CHO cells, DiI-HDL uptake fluorescence, 3 h; inhibition, % at 12.5 µM; 320,000 compounds, 0.96% hits; AID 488896;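 active means mean replicate inhibition of at least 70% and a set share of replicates each scoring 70 or more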;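 further: 0% = median of neutral control wells and 100% = median of positive control wells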
SR-BI DiI-HDL act – SR-BI HDL lipid transfer activation. CHO ldlA[mSR-BI] cells, DiI-HDL uptake fluorescence, 3 h; 100 = double the neutral-control signal. activation, % at 12.5 µM. 320,000 compounds, 0.096% hits. AID 504775;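 active means mean replicate activation of at least 60% and every replicate at or above 60%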;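 further: 0% = median plate neutral-control signal and 100% = twice that signal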
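Test system: SR-BI-overexpressing, LDLR-lacking CHO cells; Medium: Ham's F12 with 0.5% BSA, HEPES 25 mM, pH 7.4; Schedule: 3 h, 37 °C; Technique: bottom-read fluorescence, 550/595 nm.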
CDK5 inh – CDK5/p35 (human) kinase inhibition. AID 488839. inhibition, % at 10 µM. Recombinant CDK5/p35, ADP-Glo luminescence, 60 min. 330,000 compounds, 0.01% hits;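 active means highest replicate inhibition of at least 50% and at least 75% of replicates reaching 50%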;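 further: plate controls were DMSO neutral control for no effect and GW8510 at 10 µM for full effect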
dFosB act-2 – delta FosB (mouse) homodimer activation; shares compounds with dFosB act-1; activation, % at 24.9 µM; purified delta FosB, TAMRA-CDK5 oligo fluorescence polarization; normalised: neutral wells 0, positive control 100; 2,400 tested, under 10 active;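 active means highest replicate activation at or above 34% and every replicate reaching that threshold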;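 further: higher polarization means more probe DNA bound by delta FosB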
Starred values were filed as active, the others as inactive; x = no result given.

SMILES	dFosB act-1	SR-BI HDL uptake	SR-BI DiI-HDL act	CDK5 inh	dFosB act-2
COc1ccc(CN(CC(O)COc2cccc3[nH]cc(C)c23)C(C)(C)C)cc1 (stereo not drawn)	2.3	-2.8	2.8	0.4	x
CCN(CC)CCNC(=O)c1c(O)c2cc(OC)c(OC)cc2[nH]c1=O	24.0*	-39.3	39.3	-0.8	9.9
COc1cc(C(=O)NCCc2ccc(S(N)(=O)=O)cc2)ccc1OCc1c(C)noc1C	25.7*	54.2	-54.2	0.1	1.9
Cc1ccc(-c2nc(NC(=O)CSc3nnc(C)s3)ns2)cc1	26.5*	-5.1	5.1	1.3	-9.5
CC(OC(=O)c1cc2ccccc2cc1O)C(=O)Nc1ccc(S(N)(=O)=O)cc1 (stereo not drawn)	25.4*	9.1	-9.1	-2.1	-0.4
CCOc1ccccc1NC(=O)c1cc(C(=O)c2cc(Br)ccc2O)coc1=N	33.0*	60.2	-60.2	-0.5	3.9
COc1ccc(Br)cc1CNC(=O)CN1C(=O)C(c2ccccc2)Oc2cccnc21 (stereo not drawn)	26.6*	40.0	-40.0	-0.1	1.4
COc1ccc(S(=O)(=O)N(CC(=O)NCc2ccco2)c2ccc(C)cc2)cc1OC	-2.6	-2.2	2.2	6.8	x
COc1ccc2cc(C)c3nnc(SCC(=O)Nc4cc(OC)c(OC)cc4C(=O)O)n3c2c1	-0.2	-10.7	10.7	2.4	x
O=C(Nc1cccnc1)c1cc(-c2ccc(Cl)cc2Cl)on1	62.0*	-14.7	14.7	1.1	2.0
O=C(Cn1ncc2c3ccccc3n(Cc3cccc(Cl)c3)c2c1=O)NCc1ccccn1	-11.3	8.3	-8.3	-0.3	x
CCOc1ccc(NC(=O)CN(C)C(=O)c2cc3c(s2)CCCCC3)cc1OCC	-4.2	30.0	-30.0	0.5	x
CCOc1ccc(N/C=C/C(=O)c2ccc(OC)c(OC)c2)cc1	2.3	52.3	-52.3	-1.5	x
CN1C[C@@H]2C(c3ccc(Cl)nc3)C3(c4ccc(C#N)cc4)CC2(C3)[C@H]1c1ccccc1 (stereo partly drawn)	0.0	17.9	-17.9	0.3	x
COc1ccc(CNS(=O)(=O)c2ccc(S(=O)(=O)N3CCCCC3)cc2)cc1	41.1*	6.0	-6.0	-2.3	0.7
